# In ChEMBL document CHEMBL3046221, “Asymmetric chloronicotinyl insecticide, 1-[1-(6-chloro-3-pyridyl)ethyl]-2-nitroiminoimidazolidine: preparation, resolution and biological activities toward insects and their nerve preparations” (Biosci Biotechnol Biochem, 2003):
# Assays:
# [1] = biological target: T1, Nicotinic acetylcholine receptor alpha 5 subunit (Musca domestica, UniProt A9XFY4); test: Displacement of [3HIMI from nicotinic acetylcholine receptor in Musca domestica (house fly) head membranes incubated for 60 min by liquid scintillation counting method; set-up: species or system Membrane
# T1 sequence (A9XFY4 whole entry): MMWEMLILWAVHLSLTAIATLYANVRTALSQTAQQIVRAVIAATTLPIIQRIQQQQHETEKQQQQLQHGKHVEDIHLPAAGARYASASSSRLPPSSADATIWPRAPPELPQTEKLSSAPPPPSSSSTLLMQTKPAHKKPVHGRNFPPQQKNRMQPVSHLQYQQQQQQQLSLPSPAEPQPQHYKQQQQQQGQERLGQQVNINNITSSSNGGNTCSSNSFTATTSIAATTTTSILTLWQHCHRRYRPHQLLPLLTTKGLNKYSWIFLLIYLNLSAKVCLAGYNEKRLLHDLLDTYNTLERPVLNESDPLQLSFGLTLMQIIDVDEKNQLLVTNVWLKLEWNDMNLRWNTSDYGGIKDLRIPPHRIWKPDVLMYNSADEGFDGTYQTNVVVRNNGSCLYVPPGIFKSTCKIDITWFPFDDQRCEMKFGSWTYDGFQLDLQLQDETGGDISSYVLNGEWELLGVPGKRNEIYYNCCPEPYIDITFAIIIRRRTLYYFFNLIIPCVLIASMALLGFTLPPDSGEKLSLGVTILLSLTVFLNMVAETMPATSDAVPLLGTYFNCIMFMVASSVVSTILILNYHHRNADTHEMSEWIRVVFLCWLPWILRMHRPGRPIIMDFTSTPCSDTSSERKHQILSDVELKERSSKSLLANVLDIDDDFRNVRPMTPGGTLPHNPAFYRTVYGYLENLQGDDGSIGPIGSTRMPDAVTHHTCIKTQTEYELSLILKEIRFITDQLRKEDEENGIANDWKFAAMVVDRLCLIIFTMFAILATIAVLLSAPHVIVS
# How it was run: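 Housefly heads homogenized in pH 7.4 phosphate/sucrose/EDTA buffer; 700 g and 125,000 g spins; pellet resuspended in pH 7.4 phosphate, 50 mM NaCl, 0.1% Triton X-100. Membranes (3 mg/ml protein) preincubated with compound in DMSO 3-5 min at 24°C, then [3H]imidacloprid 10 nM final, 60 min at 24°C. GF/B filtration; IC50 for inhibition of specific binding.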
# [2] = system: Musca domestica; test: Insecticidal activity against female Musca domestica (house fly) administered through injection into dorsal side of thorax pre-treated with 0.2% w/v NIA and 0.2% w/v PB before compound injection measured 1 hr post dose; format: functional
# How it was run: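 Female houseflies anesthetized with CO2 were given 1 µl methanol with NIA 0.2% and PB 0.2% (w/v) topically on the abdomen. After 1 h at 25°C, 0.22 µl of compound in 50% aqueous ethanol at various concentrations was injected. Dead or paralyzed flies were counted 1 h later at 25°C, and ED50 (mol/insect) was derived by probit analysis.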
# [3] = system: Musca domestica; test: Insecticidal activity against female Musca domestica (house fly) administered through injection into dorsal side of thorax measured 1 hr post dose; format: functional
# [4] = system: Periplaneta americana; test: Neuroblocking potency against Periplaneta americana (American cockroach) abdominal central nerve cord assessed as compound concentration at which the frequency first reduced below 10 counts/30 secs […] by electrophysiologt method; format: functional
SMILES,IC50 [1] [nM],ED50 [2] [fmol],ED50 [3] [fmol],Activity [4] [µM]
CN1CCC[C@@H]1c1cccnc1 [R-NICOTINE],422000,,,
Clc1ccc([C@@H]2C[C@H]3CC[C@@H]2N3)cn1 [(+)-EPIBATIDINE],2790,,,
C[C@@H](c1ccc(Cl)nc1)N1CCN/C1=N\[N+](=O)[O-] [(S)-METHYL-IMIDACLOPRID],190,1.1,45,5.9
"CC(c1ccc(Cl)nc1)N1CCN/C1=N\[N+](=O)[O-] (racemic) [(R,S)-METHYL-IMIDACLOPRID]",210,1.7,26,15
Clc1ccc([C@H]2C[C@@H]3CC[C@H]2N3)cn1 [(-)-EPIBATIDINE],1340,,,
C[C@H](c1ccc(Cl)nc1)N1CCN/C1=N\[N+](=O)[O-] [(R)-METHYL-IMIDACLOPRID],950,2.3,55,73
O=[N+]([O-])/N=C1\NCCN1Cc1ccc(Cl)nc1 [IMIDACLOPRID],,0.26,2.2,2.3
CN1CCC[C@H]1c1cccnc1 [NICOTINE],11900,,,
